Measurements from ChEMBL document CHEMBL1124697, “A new family of water-soluble, third generation antitumor platinum complexes” (J Med Chem, 1989).
Active and inactive are the calls of the source.

Assays:
[1] = test system: B16; experiment: Percent increase in life span when compound administered at 25 mg/kg against B-16 melanoma cells in […] mice; assay type: functional, organism-based; design: dose 25 mg/kg; conditions: Mus musculus
Summary of the method: (§1)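 B-16 melanoma in […] mice; compounds given ip daily on days 1–9 relative to tumor inoculation, animals followed 60 days. Read-out median % increase in life span over controls at optimal dose with % survivors; activity threshold ILS ≥25%; ≥15% reduction in ILS or body weight versus controls rated toxic.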

[2] = test system: B16; experiment: Percent survivors when compound administered at 25 mg/kg against B-16 melanoma cells in […] mice; assay type: functional, organism-based; design: dose 25 mg/kg; conditions: Mus musculus
Summary of the method: (§2)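 Median % increase in life span versus controls and % survivors are recorded at the optimal dose. ILS ≥25% counts as active, and a ≥15% reduction in ILS or body weight counts as toxic.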

[3] = test system: P388; experiment: Percent survivors when compound administered at 200 mg/kg against P388 leukemia cells in BDF1 mice; assay type: functional, organism-based; design: dose 200 mg/kg; conditions: Mus musculus
Summary of the method: (§3)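 BDF1 mice inoculated with P388, L1210 or cisplatin-resistant L1210 leukemia. Compound given ip on days 1, 5 and 9 relative to tumor inoculation, and mice observed for 30 days. Median % increase in life span over controls and % survivors are reported at the optimal dose. Activity requires ILS ≥25%. Toxicity is rated when ILS or body weight is reduced by ≥15%.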

[4] = test system: P388; experiment: Percent increase in life span when compound administered at 200 mg/kg against P388 leukemia cells in BDF1 mice; assay type: functional, organism-based; design: dose 200 mg/kg; conditions: Mus musculus
[5] = Water solubility was determined; assay type: ADME; conditions: buffer
[6] = test system: B16; experiment: Percent increase in life span when compound administered at 0.4 mg/kg against B-16 melanoma cells in […] mice; assay type: functional, organism-based; design: dose 0.4 mg/kg; conditions: Mus musculus; summary of the method: as §1
[7] = test system: B16; experiment: Percent survivors when compound administered at 0.4 mg/kg against B-16 melanoma cells in […] mice; assay type: functional, organism-based; design: dose 0.4 mg/kg; conditions: Mus musculus; summary of the method: as §2
[8] = test system: Colon 26; experiment: Percent in life span when compound administered at 1 mg/kg againstColon 26 cells in balb/C mice; assay type: functional, organism-based; design: dose 1 mg/kg; conditions: Mus musculus
Summary of the method: (§4)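 Colon 26 in Balb/C mice. Test agents given ip on days 1, 5 and 9 relative to tumor inoculation; mice observed 30 days. Median % increase in life span at optimal dose, with % survivors noted; ILS ≥25% over controls required for activity; ILS or body weight reduced ≥15% versus controls rated toxic.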

[9] = test system: Colon 26; experiment: Percent survivors when compound administered at 1 mg/kg againstColon 26 cells in balb/C mice; assay type: functional, organism-based; design: dose 1 mg/kg; conditions: Mus musculus
Summary of the method: (§5)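 Colon 26 tumor in Balb/C mice. Dosing ip on days 1, 5 and 9 after tumor inoculation, with a 30-day observation period. Readouts are median % increase in life span over control mice and % survivors, given at the optimal dose. Activity threshold is ILS ≥25%. A ≥15% drop in ILS or body weight is rated toxic.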

[10] = test system: L1210; experiment: Percent increase in life span when compound administered at 6.2 mg/kg against L1210 leukemia cells in BDF1 mice; assay type: functional, organism-based; design: dose 6.2 mg/kg; conditions: Mus musculus
Summary of the method: (§6)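 BDF1 mice bearing P388, L1210 or cisplatin-resistant L1210 leukemia; ip dosing on days 1, 5 and 9 relative to tumor inoculation, 30-day observation. Median % ILS over controls at optimal dose plus % survivors; ≥25% ILS counted as active, ≥15% reduction in ILS or body weight over controls rated toxic.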

[11] = test system: L1210; experiment: Percent increase in life span when compound administered at 50 mg/kg against L1210 cisplatin resistant leukemia cells in BDF1 mice; IA=inactive; assay type: functional, organism-based; design: dose 50 mg/kg; conditions: Mus musculus; summary of the method: as §6
[12] = test system: L1210; experiment: Percent survivors when compound administered at 50 mg/kg against L1210 cisplatin resistant leukemia cells in BDF1 mice; IA=inactive; assay type: functional, organism-based; design: dose 50 mg/kg; conditions: Mus musculus; summary of the method: as §3
[13] = test system: P388; experiment: Percent survivors when compound administered at 6.2 mg/kg against P388 leukemia cells in BDF1 mice; assay type: functional, organism-based; design: dose 6.2 mg/kg; conditions: Mus musculus; summary of the method: as §3
[14] = test system: P388; experiment: Percent increase in life span when compound administered at 6.2 mg/kg against P388 leukemia cells in BDF1 mice; assay type: functional, organism-based; design: dose 6.2 mg/kg; conditions: Mus musculus; summary of the method: as §6
[15] = test system: Colon 26; experiment: Percent in life span when compound administered at 6.2 mg/kg against Colon 26 cells in balb/C mice; assay type: functional, organism-based; design: dose 6.2 mg/kg; conditions: Mus musculus; summary of the method: as §4
[16] = test system: Colon 26; experiment: Percent survivors when compound administered at 6.2 mg/kg against Colon 26 cells in balb/C mice; assay type: functional, organism-based; design: dose 6.2 mg/kg; conditions: Mus musculus; summary of the method: as §5
[17] = test system: L1210; experiment: Percent survivors when compound administered at 12.5 mg/kg against L1210 leukemia cells in BDF1 mice; assay type: functional, organism-based; design: dose 12.5 mg/kg; conditions: Mus musculus; summary of the method: as §3
[18] = test system: P388; experiment: Percent survivors when compound administered at 25.5 mg/kg against P388 leukemia cells in BDF1 mice; assay type: functional, organism-based; design: dose 25.5 mg/kg; conditions: Mus musculus; summary of the method: as §3
[19] = test system: P388; experiment: Percent increase in life span when compound administered at 25.5 mg/kg against P388 leukemia cells in BDF1 mice; assay type: functional, organism-based; design: dose 25.5 mg/kg; conditions: Mus musculus; summary of the method: as §6
[20] = test system: Colon 26; experiment: Percent in life span when compound administered at 3.1 mg/kg against Colon 26 cells in balb/C mice; assay type: functional, organism-based; design: dose 3.1 mg/kg; conditions: Mus musculus; summary of the method: as §4
[21] = test system: Colon 26; experiment: Percent survivors when compound administered at 3.1 mg/kg against Colon 26 cells in balb/C mice; assay type: functional, organism-based; design: dose 3.1 mg/kg; conditions: Mus musculus; summary of the method: as §5

Platinum:Formic acid 9-formyloxy-3-methyl-2,4-dioxa-8,10-diaza-spiro[5.5]undec-9-yl ester
Increase [1]: 62% | Survivors [2]: 0% | Survivors [3]: 5% | Increase [4]: 173%

Platinum:2,4,10,15-Tetraoxa-8,16-diaza-dispiro[5.2.6.2]heptadecane-11,14-dione
Water solubility [5]: 10000 µg/mL

CISPLATIN
Increase [6]: 36% | Survivors [7]: 0% | Increase [8]: 47% | Survivors [9]: 17% | Increase [10]: 96% | Increase [11]: inactive | Survivors [12]: inactive | Survivors [13]: 17% | Increase [14]: 140%

Platinum:8,8-Dichloro-1,3-dioxa-7,9-diaza-spiro[4.5]decane [listing 1 of 2 here]
Increase [15]: 50% | Survivors [16]: 0% | Survivors [17]: 0% | Survivors [18]: 0% | Increase [19]: 160%

Platinum:8,8-Dichloro-1,3-dioxa-7,9-diaza-spiro[4.5]decane [listing 2 of 2 here]
Water solubility [5]: < 200 µg/mL

Platinum:9,9-Dichloro-2,4-dioxa-8,10-diaza-spiro[5.5]undecane
Increase [6]: 27% | Increase [20]: 41% | Survivors [21]: 0% | Survivors [13]: 3% | Increase [14]: 173%
